Values after ≈ are worked out from the molar mass of the structure shown.
Assays:
[1] = system: B16; assay: Antitumor activity against B16-BN murine melanoma cell line; format: functional, cell-based; settings: Mus musculus
In short: (§1)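 Crystal violet staining of cultured tumour cells. The stain was solubilized in 0.1 M AcOH-EtOH (1:1 v/v) and optical density read at 590 nm. IC50 came from linear regression of the absorbance data. Compounds were in DMSO vehicle; mitomycin C was in DMSO/saline. Indoloquinone values are the mean of two experiments per cell line.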

[2] = system: P388; assay: Maximum effect against P388 murine leukemia in mice at a dose of 25.6 mg/kg; format: functional, Mus musculus
[3] = Antitumor activity against SW1271 human lung carcinoma cell line; format: functional, cell-based; in short: as §1
[4] = system: HCT-116; assay: Antitumor activity against HCT116 human colon carcinoma cell line; format: functional, cell-based; in short: as §1
[5] = system: B16-F10; assay: Antitumor activity against B16-F10 murine melanoma cell line; format: functional, cell-based; settings: Mus musculus; in short: as §1
[6] = species on record: Homo sapiens; assay: Antitumor activity against moser human colon carcinoma cell line; format: functional; in short: as §1
[7] = system: A549; assay: Antitumor activity against A549 human lung carcinoma cell line; format: functional, cell-based; in short: as §1
[8] = system: P388; assay: Minimum effective dose of compound against P388 murine leukemia in mice; format: functional; settings: Mus musculus, read-out: MED
In short: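 P388 ascites leukemia (10^6 cells) in CDF1 female mice, dosed once on day 1, six mice per dose, saline controls (10). Minimal effective dose defined as dose giving % T/C = 125, from median survival times.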

[9] = system: P388; assay: Maximum effect on P388 murine leukemia in mice at a dose of 32.0 mg/kg; format: functional, Mus musculus
In short: (§2)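 P388 leukemia, 10^6 ascites cells implanted in CDF1 female mice; single dose on day 1, six mice per dose, 10 saline controls, concurrent mitomycin C control group per experiment. Max effect = % T/C (median survival time treated/control × 100) at optimal dose.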

[10] = system: P388; assay: Maximum effect on P388 murine leukemia in mice at a dose of 12.8 mg/kg; format: functional, Mus musculus; in short: as §2
[11] = Antitumor activity against SW900 human lung carcinoma cell line; format: functional, cell-based; in short: as §1
[12] = system: P388; assay: Maximum effect on P388 murine leukemia in mice at a dose of 6.4 mg/kg; format: functional, Mus musculus
[13] = system: P388; assay: Maximum effect on P388 murine leukemia in mice at a dose of 25.6 mg/kg
[14] = system: HCT-116; assay: Antitumor activity against HCT116 human colon carcinoma cell line experiment 2; format: functional, cell-based
In short: (§3)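 Cell growth in A549 and HCT-116 cultures was read by tetrazolium staining, with an IC50 reported for each of two separate experiments.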

[15] = system: HCT-116; assay: Antitumor activity against HCT116 human colon carcinoma cell line experiment 1; format: functional, cell-based; in short: as §3
[16] = system: A549; assay: Antitumor activity against A549 human lung carcinoma cell line in experiment 1; format: functional, cell-based; in short: as §3
[17] = system: A549; assay: Antitumor activity against A549 human lung carcinoma cell line in experiment 2; format: functional, cell-based; in short: as §3
[18] = system: P388; assay: Maximum effect on P388 murine leukemia in mice at a dose of 51.2 mg/kg; format: functional, Mus musculus

Row | IC50 [1] | IC50 [3] | IC50 [4] | IC50 [5] | IC50 [6] | IC50 [7] | IC50 [11] | IC50 [14] | IC50 [15] | IC50 [16] | IC50 [17] | Compound | T/C [2] | minimal effective dose [8] | T/C [9] | T/C [10] | T/C [12] | T/C [13] | T/C [18]
1 | 9.5 µg/mL (≈ 26.1 µM) | 7.9 µg/mL (≈ 21.7 µM) | 3.7 µg/mL (≈ 10.2 µM) | 13.3 µg/mL (≈ 36.5 µM) | 3.1 µg/mL (≈ 8.51 µM) | 1.6 µg/mL (≈ 4.39 µM) |  |  |  |  |  | CNC(=O)OCc1c2c(n(C)c1COC(=O)NC)C(O)=C(C)C(=N)C2=O | 120% |  |  |  |  |  | 
2 |  | 0.14 µg/mL (≈ 0.369 µM) | < 0.03 µg/mL | < 0.03 µg/mL | < 0.03 µg/mL |  | < 0.03 µg/mL |  |  |  |  | CNC(=O)OCc1c2c(n(C)c1COC(=O)NC)C(=O)C(C)=C(OC)C2=O |  |  |  |  | 100% |  | 
3 | 14 µg/mL (≈ 40.1 µM) | > 31 µg/mL | > 31 µg/mL | > 31 µg/mL | 12.8 µg/mL (≈ 36.6 µM) | > 3.1 µg/mL |  |  |  |  |  | CNC(=O)OCc1c2c(n(C)c1COC(C)=O)C(O)=C(C)C(=N)C2=O |  |  |  |  |  | 105% | 
4 |  |  |  |  |  |  |  | 0.06 µg/mL (≈ 0.159 µM) | 0.06 µg/mL (≈ 0.159 µM) | 0.075 µg/mL (≈ 0.198 µM) | 0.065 µg/mL (≈ 0.172 µM) | CNC(=O)OCc1c2c(n(C)c1C(C)OC(C)=O)C(=O)C(C)=C(OC)C2=O (stereo unspecified) |  |  |  |  |  |  | 
5 |  | 0.47 µg/mL (≈ 1.29 µM) | 0.065 µg/mL (≈ 0.178 µM) | 0.2 µg/mL (≈ 0.549 µM) | 0.09 µg/mL (≈ 0.247 µM) |  | 0.04 µg/mL (≈ 0.11 µM) |  |  |  |  | CNC(=O)OCc1c2c(n(C)c1COC(C)=O)C(=O)C(C)=C(OC)C2=O |  |  |  |  |  |  | 105%
6 | 3.6 µg/mL (≈ 10.8 µM) | 8.1 µg/mL (≈ 24.2 µM) | 1.1 µg/mL (≈ 3.29 µM) | 1.5 µg/mL (≈ 4.49 µM) | 2.8 µg/mL (≈ 8.37 µM) | 0.47 µg/mL (≈ 1.41 µM) | 0.24 µg/mL (≈ 0.718 µM) | 0.01 µg/mL (≈ 0.0299 µM) | 0.015 µg/mL (≈ 0.0449 µM) | 0.015 µg/mL (≈ 0.0449 µM) | 0.08 µg/mL (≈ 0.239 µM) | CO[C@@]12[C@H](COC(N)=O)C3=C(C(=O)C(C)=C(N)C3=O)N1C[C@@H]1N[C@@H]12 [MITOMYCIN] |  |  |  |  |  |  | 

Row | Compound | IC50 [1] | IC50 [3] | IC50 [4] | IC50 [5] | IC50 [6] | IC50 [7] | IC50 [11] | IC50 [14] | IC50 [15] | IC50 [16] | IC50 [17] | T/C [2] | minimal effective dose [8] | T/C [9] | T/C [10] | T/C [12] | T/C [13] | T/C [18]
7 | CNC(=O)OCc1c2c(n(C)c1COC(=O)NC)C(=O)C(C)=C(N1CC1)C2=O | 1.6 µg/mL (≈ 4.1 µM) | 2.7 µg/mL (≈ 6.92 µM) | 0.17 µg/mL (≈ 0.435 µM) | 0.66 µg/mL (≈ 1.69 µM) | 0.13 µg/mL (≈ 0.333 µM) | 0.03 µg/mL (≈ 0.0768 µM) |  |  |  |  |  |  | 14.5 mg/kg | 145% |  |  |  | 
8 | CNC(=O)OCc1c2c(n(C)c1COC(C)=O)C(=O)C(C)=C(N1CC1)C2=O | 0.27 µg/mL (≈ 0.719 µM) | 0.73 µg/mL (≈ 1.94 µM) | 0.065 µg/mL (≈ 0.173 µM) | 0.39 µg/mL (≈ 1.04 µM) | 0.035 µg/mL (≈ 0.0932 µM) | < 0.02 µg/mL |  |  |  |  |  |  |  |  | 114% |  |  | 
